Paper PMC8646148 (Bioorganic chemistry, 2021)
pEC50, pIC50: −log10 of the molar value.

What was measured:
AZ-AHR cells = experiment: MTT test in AZ-AHR cells; format: cell-based, human; details: 24 h, up to 50 μM
Summary of the method: (§1)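 MTT viability was run alongside the reporter assays in AZ-AHR cells and in PXR-transfected LS180 cells. Exposure was 24 h to test compound at up to 50 μM, with vehicle DMSO 0.1% v/v. Results are given as % viability. Four technical replicates per treatment, across three consecutive cell passages.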

MDR1a mRNA = experiment: MDR1a gene expression in tissues of mice expressing the human PXR transgene; format: in vivo, mice expressing the human PXR gene (hPXR)
Summary of the method: (§2)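 Humanized hPXR mice (C57BL/6 background, 6–10 weeks) received 10% DMSO or test compound in 3 or 5 doses of 500 μM each, 12 h apart. Groups had n = 3 (1 male, 2 females). Small intestine, large intestine and liver were assayed by qRT-PCR for CYP3A11 and MDR1a mRNA. Analysis: unpaired multiple t-tests with Holm-Sidak correction, α = 0.05, and a ≥2-fold induction criterion.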

MDR1 mRNA [1] = experiment: qRT-PCR of MDR1 in intestinal adenocarcinoma cells; format: cell-based, human; details: 24 h; for Induction of MDR1 mRNA: LS174T, LS174T+PXR and LS180+PXR cells; for Induction of MDR1 mRNA in PXR-KO cells: PXR-KO LS174T cells
Summary of the method: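 Four intestinal models were used: LS174T wild-type, a CRISPR-Cas9 PXR-knockout LS174T line, and LS174T and LS180 cells transiently transfected with a human PXR expression vector. Cells were treated 24 h with test compound at 10 μM (DMSO 0.1% v/v), alongside TCDD 10 nM or RIF 10 μM. MDR1 mRNA was measured by qRT-PCR normalized to GAPDH. Three consecutive passages, one well per treatment.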

LS180 cells = experiment: MTT test in LS180 cells; format: cell-based, human; details: 50 μM, 24 h
Summary of the method: as §1

PXR [2] = molecular target: T1, PXR (Homo sapiens, UniProt O75469); experiment: PXR reporter gene assay in LS180 cells transfected with pSG5-hPXR and p3A4-luc; format: cell-based; details: for PXR antagonist effect: antagonist mode, in the presence of RIF 10 μM, 24 h
T1 sequence (O75469 1-434): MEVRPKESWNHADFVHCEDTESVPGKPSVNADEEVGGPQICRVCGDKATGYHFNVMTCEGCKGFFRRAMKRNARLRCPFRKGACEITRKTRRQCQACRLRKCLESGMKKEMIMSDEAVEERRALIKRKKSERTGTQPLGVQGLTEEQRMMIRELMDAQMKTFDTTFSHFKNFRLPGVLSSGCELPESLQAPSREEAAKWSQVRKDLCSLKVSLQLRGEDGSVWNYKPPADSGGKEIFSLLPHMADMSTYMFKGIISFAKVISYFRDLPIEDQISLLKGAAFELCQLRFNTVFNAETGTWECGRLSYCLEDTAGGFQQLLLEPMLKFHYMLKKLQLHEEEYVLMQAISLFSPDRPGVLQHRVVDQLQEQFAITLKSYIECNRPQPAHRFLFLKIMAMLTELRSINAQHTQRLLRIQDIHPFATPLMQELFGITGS
Summary of the method: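 LS180 cells were lipofected transiently with pSG5-hPXR and p3A4-luc, then treated 24 h with test compound at up to 50 μM in DMSO 0.1% v/v. Agonist mode had no rifampicin; antagonist mode had RIF 10 μM. Luciferase was read after lysis. Antagonist data are % of the 10 μM RIF maximum. Four technical replicates, three consecutive passages.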

CYP3A11 mRNA [3] = experiment: CYP3A11 gene expression in tissues of mice expressing the human PXR transgene; format: in vivo, mice expressing the human PXR gene (hPXR)
Summary of the method: as §2

AhR = molecular target: T2, AhR (Homo sapiens, UniProt P35869); experiment: AhR reporter gene assay in stably transfected AZ-AHR cells; format: cell-based; details: 24 h; for Inhibition of TCDD-inducible luciferase activity: antagonist mode, TCDD 5 nM, attributed to cytotoxicity; for AhR agonistic activity: agonist mode, AZ-AHR cells
T2 sequence (P35869 11-848): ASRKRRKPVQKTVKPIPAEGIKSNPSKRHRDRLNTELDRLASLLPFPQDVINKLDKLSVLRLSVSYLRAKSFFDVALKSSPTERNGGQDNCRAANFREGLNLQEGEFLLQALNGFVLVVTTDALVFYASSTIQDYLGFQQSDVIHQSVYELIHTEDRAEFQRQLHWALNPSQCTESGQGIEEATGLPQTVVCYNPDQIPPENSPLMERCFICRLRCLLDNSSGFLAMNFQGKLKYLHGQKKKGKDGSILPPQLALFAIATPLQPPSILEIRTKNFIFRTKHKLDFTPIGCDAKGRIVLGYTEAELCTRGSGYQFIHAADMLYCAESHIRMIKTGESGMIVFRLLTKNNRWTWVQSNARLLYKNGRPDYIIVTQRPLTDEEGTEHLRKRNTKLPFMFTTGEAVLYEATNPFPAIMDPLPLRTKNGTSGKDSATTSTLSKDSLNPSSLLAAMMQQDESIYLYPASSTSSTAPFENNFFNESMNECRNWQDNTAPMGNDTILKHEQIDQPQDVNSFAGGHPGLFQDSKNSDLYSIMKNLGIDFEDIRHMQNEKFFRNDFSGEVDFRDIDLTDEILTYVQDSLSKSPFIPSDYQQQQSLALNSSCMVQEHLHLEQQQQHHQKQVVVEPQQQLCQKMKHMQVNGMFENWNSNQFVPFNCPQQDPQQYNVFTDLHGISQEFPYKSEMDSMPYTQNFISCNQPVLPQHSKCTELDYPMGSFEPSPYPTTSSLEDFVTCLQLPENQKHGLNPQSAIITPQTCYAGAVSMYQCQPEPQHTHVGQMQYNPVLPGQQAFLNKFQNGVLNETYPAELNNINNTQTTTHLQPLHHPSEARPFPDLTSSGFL
Summary of the method: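 AZ-AHR human hepatoma cells stably carrying an AhR-responsive luciferase reporter were exposed for 24 h to test compound at up to 50 μM (vehicle DMSO 0.1% v/v). Agonist mode was run without TCDD; antagonist mode with TCDD 5 nM. Lysed cells were read for luciferase. Agonist data are fold over negative control; antagonist data are % of the 5 nM TCDD maximum. Four wells per treatment, three consecutive passages.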

[4] = molecular target: T3, ligand-binding domain of human PXR (Homo sapiens, UniProt O75469); experiment: LanthaScreen TR-FRET PXR
T3 sequence (O75469 146-433 limits assumed): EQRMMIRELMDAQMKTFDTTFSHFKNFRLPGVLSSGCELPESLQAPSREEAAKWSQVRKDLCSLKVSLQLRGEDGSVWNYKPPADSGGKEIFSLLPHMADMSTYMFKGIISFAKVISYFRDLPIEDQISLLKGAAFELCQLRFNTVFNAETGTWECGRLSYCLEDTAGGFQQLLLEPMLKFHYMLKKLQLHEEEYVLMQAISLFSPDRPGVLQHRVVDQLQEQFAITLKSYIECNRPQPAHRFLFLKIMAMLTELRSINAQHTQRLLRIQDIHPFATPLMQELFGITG
Summary of the method: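 LanthaScreen TR-FRET competitive binding used the human PXR ligand-binding domain and measured displacement of a fluorescent ligand. The signal was the emission ratio 520 nm/495 nm, plotted against test compound concentration. IC50 came from interpolated sigmoidal 4PL variable-slope curves. Quadruplicate wells; at least four independent experiments. Positive control: SR12813 at 100 μM.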

CYP3A4 mRNA = experiment: qRT-PCR of CYP3A4 in primary human hepatocytes; format: cell-based; details: five hepatocyte cultures, 10 μM, 24 h
MDR1 mRNA [5] = experiment: qRT-PCR of MDR1 in primary human hepatocytes; format: cell-based; details: five hepatocyte cultures, RIF 10 μM, 24 h
CYP1A2 mRNA = experiment: qRT-PCR of CYP1A2 in primary human hepatocytes; format: cell-based; details: human hepatocytes from five donors, 10 μM, 24 h
Summary of the method: (§3)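 Long-term monolayer primary human hepatocytes came from five male donors aged 43–89 years. They were treated 24 h with test compound at 10 μM, with vehicle DMSO 0.1% v/v and reference ligands TCDD 10 nM and RIF 10 μM. Total RNA was extracted with TRI Reagent, and mRNA was measured by probe-based qRT-PCR normalized to GAPDH. Statistics: one-way ANOVA, with 2-fold induction as threshold.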

CYP1A1 mRNA = experiment: qRT-PCR of CYP1A1 in primary human hepatocytes; format: cell-based; details: human hepatocytes from five donors, 10 μM, 24 h
Summary of the method: as §3

PXR [6] = molecular target: T1, PXR; details: ref [21]; cited from earlier work
CYP3A11 mRNA [7] = details: PXR target genes CYP3A11 and MDR1a; depending on the dose schedule; ref [21]; cited from earlier work
[8] = liver, large and small intestine, 3 or 5 doses (500 μM/dose), 12 h interval

Induction of MDR1 mRNA in PXR-KO cells (MDR1 mRNA [1]) | pEC50 (PXR [2]) | PXR antagonist effect (PXR [2]) | pIC50 [4] | AhR agonistic activity (AhR) | SMILES | Cytotoxicity in AZ-AHR cells (AZ-AHR cells) | Induction of MDR1 mRNA (MDR1 mRNA [1]) | Cytotoxicity (MTT) (LS180 cells) | Inhibition of TCDD-inducible luciferase activity (AhR) | further results
no effects | ~6.10 | Dose-dependent antagonist effects | 6.04 | – | C#CCC(O)(c1ccn2ccnc2c1)c1cc2ccccc2n1S(=O)(=O)c1ccccc1 (stereo not shown) [CVK-021, 1-(imidazo[1,2-a]pyridin-7-yl)-1-(1-(phenylsulfonyl)-1H-indol-2-yl)but-3-yn-1-ol] | cytotoxic effects | Dose-dependent induction | slightly cytotoxic | Dose-dependent inhibition | MDR1a gene expression, Figure 7A (MDR1a mRNA; large and small intestines): increased gene expression; MDR1a gene expression, Figure 7B (MDR1a mRNA; liver and large intestine): increased gene expression; Induction (≥ 2) of mean MDR1a mRNA expression (MDR1a mRNA; [8]): no significant induction; CYP3A11 gene expression (CYP3A11 mRNA [3]; 3-dose and 5-dose study): not affected; Induction (≥ 2) of mean CYP3A11 mRNA expression (CYP3A11 mRNA [3]; [8]): no significant induction; Induction of CYP3A4 mRNA in human hepatocytes (CYP3A4 mRNA): significantly induced CYP3A4 mRNA in all five human hepatocytes cultures
– | 5.12 | – | 5.07 | strong | C#CCC(O)(c1ccncc1)c1cc2ccccc2[nH]1 (stereo not shown) [CVK-003, 1-(1H-indol-2-yl)-1-(pyridin-4-yl)but-3-yn-1-ol] | – | – | – | – | –

Continued, compound first:

SMILES | Induction of MDR1 mRNA in PXR-KO cells (MDR1 mRNA [1]) | pEC50 (PXR [2]) | PXR antagonist effect (PXR [2]) | pIC50 [4] | AhR agonistic activity (AhR) | Cytotoxicity in AZ-AHR cells (AZ-AHR cells) | Induction of MDR1 mRNA (MDR1 mRNA [1]) | Cytotoxicity (MTT) (LS180 cells) | Inhibition of TCDD-inducible luciferase activity (AhR) | further results
CO[C@H]1/C=C/O[C@@]2(C)Oc3c(C)c(O)c4c(O)c(c(/C=N/N5CCN(C)CC5)c(O)c4c3C2=O)NC(=O)/C(C)=C\C=C\[C@H](C)[C@H](O)[C@@H](C)[C@@H](O)[C@@H](C)[C@H](OC(C)=O)[C@@H]1C [rifampicin] | – | – | – | – | – | – | – | – | – | Induction of MDR1 mRNA in human hepatocytes (MDR1 mRNA [5]): induction only by rifampicin and only in three hepatocytes cultures
O=C(c1ccn2ccnc2c1)c1cc2ccccc2n1S(=O)(=O)c1ccccc1 [CVK-016, imidazo[1,2-a]pyridin-7-yl(1-(phenylsulfonyl)-1H-indol-2-yl)methanone] | no effects | ~6.10 | Dose-dependent antagonist effects | – | – | cytotoxic effects | Dose-dependent induction | slightly cytotoxic | Dose-dependent inhibition | Induction of hepatic CYP1A2 mRNA (CYP1A2 mRNA): significantly induced; Induction of hepatic CYP1A1 mRNA (CYP1A1 mRNA): significantly induced
C#CCC(O)(c1ccncc1)c1cc2ccccc2n1S(=O)(=O)c1ccccc1 (stereo not shown) [FKK6, 1-(1-(phenylsulfonyl)-1H-indol-2-yl)-1-(pyridin-4-yl)but-3-yn-1-ol] | – | – | – | – | – | – | – | – | – | PXR versus AhR agonist selectivity (PXR [6]): selective PXR agonist; Induction of PXR target genes in mouse intestines or liver (CYP3A11 mRNA [7]): robustly induced
O=S(=O)(c1ccccc1)n1c(C(O)c2ccn3ccnc3c2)cc2ccccc21 (stereo not shown) [CVK-017, imidazo[1,2-a]pyridin-7-yl(1-(phenylsulfonyl)-1H-indol-2-yl)methanol] | no effects | ~6.10 | Dose-dependent antagonist effects | – | moderate | cytotoxic effects | Dose-dependent induction | slightly cytotoxic | Dose-dependent inhibition | –
